ChEMBL document CHEMBL1153060, “Part 1: Structure-Activity Relationship (SAR) investigations of fused pyrazoles as potent, selective and orally available inhibitors of p38alpha mitogen-activated protein kinase” (Bioorg Med Chem Lett, 2009)
Values after ≈ are worked out from the molar mass of the structure shown.

Legend:
[1] = target: T1, Mitogen-activated protein kinase 12 (Homo sapiens, UniProt P53778); assay: Inhibition of p38-gamma
T1 sequence (P53778 whole entry): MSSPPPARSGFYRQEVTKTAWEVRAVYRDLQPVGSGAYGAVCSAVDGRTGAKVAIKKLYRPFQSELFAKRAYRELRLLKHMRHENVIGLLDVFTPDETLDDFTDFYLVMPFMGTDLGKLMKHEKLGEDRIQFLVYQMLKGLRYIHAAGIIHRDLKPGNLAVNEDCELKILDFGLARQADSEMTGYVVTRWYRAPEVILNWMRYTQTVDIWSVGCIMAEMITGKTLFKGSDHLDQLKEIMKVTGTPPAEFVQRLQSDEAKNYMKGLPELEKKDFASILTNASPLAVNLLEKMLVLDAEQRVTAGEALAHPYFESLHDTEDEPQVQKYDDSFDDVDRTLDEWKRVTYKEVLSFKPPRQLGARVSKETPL

Rattus norvegicus [2] = assay: Inhibition of LPS-induced TNFalpha production in Lewis rat at 0.01 mg/kg, po administered 60 mins prior to LPS challenge measured after 90 mins by ELISA
[3] = target: Mitogen-activated protein kinase 9 (Homo sapiens, UniProt P45984); assay: Inhibition of JNK2
[4] = Ratio of drug level in brain to plasma in Lewis rat; assay type: ADME; conditions: read-out: BPR
[5] = Protein binding in rat plasma by ultrafiltration method; conditions: read-out: PPB (converted)
Homo sapiens = species on record: Homo sapiens; assay: Protein binding in human plasma by ultrafiltration method; conditions: read-out: PPB (converted)
[6] = Oral bioavailability in Sprague-Dawley rat at 2 mg/kg; assay type: ADME, organism-based; conditions: in vivo
Procedure, shortened: (§1)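 Male Sprague–Dawley rats given 2.0 mg/kg iv (in DMSO) or 2.0 mg/kg po. Values are the mean of three rats. Reported parameters are CL, Vdss, t1/2, AUC(0-inf) and oral F.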

[7] = Solubility in simulated intestinal fluid; assay type: physicochemical
[8] = target: Mitogen-activated protein kinase 14 (Homo sapiens, UniProt Q16539); assay: Inhibition of human recombinant p38alpha assessed as phosphorylation of ATF2 by scintillation proximity assay
[9] = Half life in Sprague-Dawley rat at 2 mg/kg, iv; assay type: ADME, organism-based; design: dose 2 mg/kg, route intravenous; conditions: in vivo; procedure, shortened: as §1
[10] = target: Mitogen-activated protein kinase 10 (Homo sapiens, UniProt P53779); assay: Inhibition of JNK3
Rattus norvegicus [11] = assay: Inhibition of LPS-induced TNFalpha production in Lewis rat at 0.3 mg/kg, po administered 60 mins prior to LPS challenge measured after 90 mins by ELISA
Cytochrome P450 1A2 = target: T2, Cytochrome P450 1A2 (Homo sapiens, UniProt P05177); assay: Inhibition of CYP1A2; assay type: ADME
T2 sequence (P05177 whole entry): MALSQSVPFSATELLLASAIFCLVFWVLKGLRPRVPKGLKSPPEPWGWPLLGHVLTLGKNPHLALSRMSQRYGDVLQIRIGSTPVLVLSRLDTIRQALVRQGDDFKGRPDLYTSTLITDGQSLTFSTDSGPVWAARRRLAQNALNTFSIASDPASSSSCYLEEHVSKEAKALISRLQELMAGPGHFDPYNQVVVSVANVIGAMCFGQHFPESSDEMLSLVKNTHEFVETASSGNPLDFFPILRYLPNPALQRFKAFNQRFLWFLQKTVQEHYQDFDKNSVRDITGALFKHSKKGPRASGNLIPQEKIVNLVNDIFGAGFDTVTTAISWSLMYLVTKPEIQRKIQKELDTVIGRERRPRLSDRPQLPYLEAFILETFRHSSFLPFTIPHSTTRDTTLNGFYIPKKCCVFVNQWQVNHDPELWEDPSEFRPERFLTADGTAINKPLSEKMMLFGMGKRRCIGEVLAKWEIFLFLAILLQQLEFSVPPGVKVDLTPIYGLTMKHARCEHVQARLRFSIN

[12] = target: Mitogen-activated protein kinase 11 (Homo sapiens, UniProt Q15759); assay: Inhibition of p38beta
[13] = Solubility in phosphate buffered saline; assay type: physicochemical
[14] = Solubility in 0.01N HCl; assay type: physicochemical
[15] = target: Mitogen-activated protein kinase 8 (Homo sapiens, UniProt P45983); assay: Inhibition of JNK1
Rattus norvegicus [16] = species on record: Rattus norvegicus; assay: Plasma concentration in Lewis rat at ED50; assay type: ADME, organism-based; conditions: in vivo
[17] = target: RAF proto-oncogene serine/threonine-protein kinase (Homo sapiens) (UniProt P04049); assay: Inhibition of c-Raf at 1.5 uM; values are per cent of control
[18] = AUC (0 to infinity) in Sprague-Dawley rat at 2 mg/kg, po; assay type: ADME, organism-based; design: time infinity, dose 2 mg/kg, route oral; conditions: plasma; procedure, shortened: as §1
[19] = target: T3, Mitogen-activated protein kinase 13 (Homo sapiens, UniProt O15264); assay: Inhibition of p38delta
T3 sequence (O15264 whole entry): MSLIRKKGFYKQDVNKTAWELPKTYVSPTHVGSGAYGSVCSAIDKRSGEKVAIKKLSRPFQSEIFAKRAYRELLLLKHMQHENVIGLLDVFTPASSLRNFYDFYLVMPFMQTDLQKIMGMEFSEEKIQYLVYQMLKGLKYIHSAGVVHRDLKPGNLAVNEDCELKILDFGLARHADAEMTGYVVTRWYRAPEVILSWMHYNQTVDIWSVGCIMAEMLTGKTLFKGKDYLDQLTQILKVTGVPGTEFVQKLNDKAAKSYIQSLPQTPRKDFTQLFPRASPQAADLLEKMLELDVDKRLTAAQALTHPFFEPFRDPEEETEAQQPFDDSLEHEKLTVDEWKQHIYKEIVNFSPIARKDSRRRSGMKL

Cytochrome P450 2C19 = Cytochrome P450 2C19 (Homo sapiens, UniProt P33261); assay: Inhibition of CYP2C19; assay type: ADME
[20] = Volume of distribution at steady state in Sprague-Dawley rat at 2 mg/kg, iv; assay type: ADME, organism-based; design: dose 2 mg/kg, route intravenous; conditions: in vivo, read-out: Vdss; procedure, shortened: as §1
Rattus norvegicus [21] = assay: Inhibition of LPS-induced TNFalpha production in Lewis rat at 0.1 mg/kg, po administered 60 mins prior to LPS challenge measured after 90 mins by ELISA
Cytochrome P450 2C9 = Cytochrome P450 2C9 (Homo sapiens, UniProt P11712); assay: Inhibition of CYP2C9; assay type: ADME
Rattus norvegicus [22] = assay: Inhibition of LPS-induced TNFalpha production in Lewis rat at 0.03 mg/kg, po administered 60 mins prior to LPS challenge measured after 90 mins by ELISA
Rattus norvegicus [23] = assay: Inhibition of LPS-induced TNFalpha production in po dosed Lewis rat administered 60 mins prior to LPS challenge measured after 90 mins by ELISA
Blood = assay: Inhibition of TNF-alpha-stimulated IL8 production in human whole blood incubated for 1 hr before TNFalpha challenge measured after 16 to 18 hrs; assay type: functional, tissue-based
Procedure, shortened: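 Human whole blood diluted to 50% and stimulated with TNFα, with IL-8 secretion as read-out. IC50 is the mean of at least three independent dose–response curves, or of two where flagged.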

Cytochrome P450 2D6 = Cytochrome P450 2D6 (Homo sapiens, UniProt P10635); assay: Inhibition of CYP2D6; assay type: ADME
THP-1 = assay: Inhibition of LPS-induced TNFalpha release in human THP1 cells after 3 hrs; assay type: functional, cell-based; conditions: THP-1, 3 h
Procedure, shortened: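 THP1 cell line challenged with LPS, with TNFα secretion as read-out. IC50 is the mean of at least three independent dose–response curves, or of two where flagged.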

Cytochrome P450 3A4 = Cytochrome P450 3A4 (Homo sapiens, UniProt P08684); assay: Inhibition of CYP3A4; assay type: ADME
[24] = Clearance in Sprague-Dawley rat at 2 mg/kg, iv; assay type: ADME, organism-based; design: dose 2 mg/kg, route intravenous; conditions: in vivo; procedure, shortened: as §1

Mitogen-activated protein kinase 11, sequence (Q15759 whole entry): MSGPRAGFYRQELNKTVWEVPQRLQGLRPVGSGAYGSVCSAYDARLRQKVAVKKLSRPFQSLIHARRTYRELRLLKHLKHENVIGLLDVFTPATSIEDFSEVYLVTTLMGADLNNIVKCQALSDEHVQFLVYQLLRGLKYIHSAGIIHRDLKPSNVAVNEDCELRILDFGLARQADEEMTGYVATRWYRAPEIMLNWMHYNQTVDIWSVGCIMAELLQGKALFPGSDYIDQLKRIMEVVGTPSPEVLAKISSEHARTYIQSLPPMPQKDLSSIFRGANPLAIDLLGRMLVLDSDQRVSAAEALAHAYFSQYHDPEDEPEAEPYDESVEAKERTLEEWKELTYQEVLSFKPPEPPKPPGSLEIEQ
Cytochrome P450 3A4, sequence (P08684 whole entry): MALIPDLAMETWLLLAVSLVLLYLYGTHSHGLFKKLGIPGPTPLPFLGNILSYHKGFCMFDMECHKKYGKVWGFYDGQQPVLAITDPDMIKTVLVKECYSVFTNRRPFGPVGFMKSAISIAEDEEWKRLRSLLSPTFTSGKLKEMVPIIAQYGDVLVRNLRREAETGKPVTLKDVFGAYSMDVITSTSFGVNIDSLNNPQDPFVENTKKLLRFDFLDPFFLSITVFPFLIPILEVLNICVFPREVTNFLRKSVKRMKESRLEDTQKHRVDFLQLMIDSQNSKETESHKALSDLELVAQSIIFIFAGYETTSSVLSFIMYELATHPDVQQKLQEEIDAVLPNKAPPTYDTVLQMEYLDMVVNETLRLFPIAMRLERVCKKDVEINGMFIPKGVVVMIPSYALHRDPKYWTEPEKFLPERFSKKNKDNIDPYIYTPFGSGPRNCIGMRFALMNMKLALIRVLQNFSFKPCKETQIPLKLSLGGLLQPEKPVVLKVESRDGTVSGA
Cytochrome P450 2C19, sequence (P33261 whole entry): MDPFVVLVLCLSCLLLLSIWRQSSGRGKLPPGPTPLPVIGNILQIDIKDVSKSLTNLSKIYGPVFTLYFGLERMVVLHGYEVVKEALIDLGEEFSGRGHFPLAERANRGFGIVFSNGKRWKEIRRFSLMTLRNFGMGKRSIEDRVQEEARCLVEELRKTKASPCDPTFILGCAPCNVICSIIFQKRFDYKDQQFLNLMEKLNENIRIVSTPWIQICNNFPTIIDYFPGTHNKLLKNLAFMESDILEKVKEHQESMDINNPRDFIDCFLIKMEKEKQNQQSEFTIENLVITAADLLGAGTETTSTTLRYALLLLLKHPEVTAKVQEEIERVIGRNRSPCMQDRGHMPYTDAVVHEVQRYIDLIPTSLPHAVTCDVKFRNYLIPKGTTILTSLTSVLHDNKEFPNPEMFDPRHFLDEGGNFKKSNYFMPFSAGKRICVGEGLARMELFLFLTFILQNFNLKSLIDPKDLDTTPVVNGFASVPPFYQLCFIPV
Mitogen-activated protein kinase 9, sequence (P45984 whole entry): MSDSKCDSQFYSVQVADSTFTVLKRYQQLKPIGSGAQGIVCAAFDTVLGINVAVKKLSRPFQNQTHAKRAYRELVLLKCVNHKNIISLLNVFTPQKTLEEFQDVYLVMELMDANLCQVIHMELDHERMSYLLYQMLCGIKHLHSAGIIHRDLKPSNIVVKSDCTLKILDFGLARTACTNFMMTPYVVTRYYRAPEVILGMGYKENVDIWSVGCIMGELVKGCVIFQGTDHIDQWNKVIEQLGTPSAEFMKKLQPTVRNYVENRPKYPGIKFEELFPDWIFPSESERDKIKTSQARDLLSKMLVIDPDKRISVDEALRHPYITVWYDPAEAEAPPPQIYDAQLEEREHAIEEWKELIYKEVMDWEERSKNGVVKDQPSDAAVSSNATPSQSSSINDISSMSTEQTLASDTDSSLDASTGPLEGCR
Mitogen-activated protein kinase 8, sequence (P45983 whole entry): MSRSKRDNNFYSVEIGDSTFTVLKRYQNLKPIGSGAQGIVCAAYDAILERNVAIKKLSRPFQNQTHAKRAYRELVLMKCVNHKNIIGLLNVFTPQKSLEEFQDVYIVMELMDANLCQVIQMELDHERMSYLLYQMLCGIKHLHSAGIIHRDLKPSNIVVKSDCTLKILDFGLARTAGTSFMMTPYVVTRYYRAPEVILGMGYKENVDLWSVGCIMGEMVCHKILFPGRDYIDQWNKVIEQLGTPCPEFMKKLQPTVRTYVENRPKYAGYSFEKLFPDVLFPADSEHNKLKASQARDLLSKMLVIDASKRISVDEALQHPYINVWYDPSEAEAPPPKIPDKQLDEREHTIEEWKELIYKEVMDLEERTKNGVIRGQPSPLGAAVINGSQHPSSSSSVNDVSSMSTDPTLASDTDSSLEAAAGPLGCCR
Mitogen-activated protein kinase 14, sequence (Q16539 whole entry): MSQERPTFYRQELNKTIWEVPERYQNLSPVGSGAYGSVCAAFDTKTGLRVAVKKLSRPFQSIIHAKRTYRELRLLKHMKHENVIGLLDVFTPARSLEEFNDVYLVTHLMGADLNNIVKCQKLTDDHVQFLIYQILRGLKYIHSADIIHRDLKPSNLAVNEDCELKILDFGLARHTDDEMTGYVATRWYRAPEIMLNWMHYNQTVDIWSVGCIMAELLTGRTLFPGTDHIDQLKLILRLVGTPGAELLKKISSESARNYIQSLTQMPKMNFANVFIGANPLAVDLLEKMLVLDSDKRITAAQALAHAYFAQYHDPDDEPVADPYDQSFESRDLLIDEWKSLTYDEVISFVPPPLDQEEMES
Cytochrome P450 2C9, sequence (P11712 whole entry): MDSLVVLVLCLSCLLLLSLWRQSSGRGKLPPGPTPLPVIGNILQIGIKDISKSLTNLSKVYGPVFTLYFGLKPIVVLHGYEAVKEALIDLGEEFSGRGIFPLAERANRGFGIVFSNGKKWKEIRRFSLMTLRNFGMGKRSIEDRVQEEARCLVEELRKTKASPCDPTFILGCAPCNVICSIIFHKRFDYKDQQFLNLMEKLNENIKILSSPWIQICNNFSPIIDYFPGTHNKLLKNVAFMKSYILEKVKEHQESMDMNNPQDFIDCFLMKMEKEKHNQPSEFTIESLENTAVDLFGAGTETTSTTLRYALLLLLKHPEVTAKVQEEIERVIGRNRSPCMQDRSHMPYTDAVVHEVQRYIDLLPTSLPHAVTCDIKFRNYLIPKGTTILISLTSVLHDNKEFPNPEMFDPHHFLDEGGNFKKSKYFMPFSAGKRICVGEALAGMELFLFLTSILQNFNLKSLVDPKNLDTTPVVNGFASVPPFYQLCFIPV
Cytochrome P450 2D6, sequence (P10635 whole entry): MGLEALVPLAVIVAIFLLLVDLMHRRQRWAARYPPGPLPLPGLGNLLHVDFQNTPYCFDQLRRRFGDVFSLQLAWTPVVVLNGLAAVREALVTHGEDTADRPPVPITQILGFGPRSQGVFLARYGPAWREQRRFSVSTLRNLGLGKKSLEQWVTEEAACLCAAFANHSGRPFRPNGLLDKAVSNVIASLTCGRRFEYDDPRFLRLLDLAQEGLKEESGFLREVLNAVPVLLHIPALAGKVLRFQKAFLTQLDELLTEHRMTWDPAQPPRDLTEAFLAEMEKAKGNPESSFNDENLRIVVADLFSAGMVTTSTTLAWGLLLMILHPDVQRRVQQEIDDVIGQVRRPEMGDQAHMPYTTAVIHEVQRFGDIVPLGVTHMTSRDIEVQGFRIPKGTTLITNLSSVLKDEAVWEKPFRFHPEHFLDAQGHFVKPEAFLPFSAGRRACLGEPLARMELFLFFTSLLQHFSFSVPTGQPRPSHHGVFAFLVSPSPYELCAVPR
RAF proto-oncogene serine/threonine-protein kinase (Homo sapiens), sequence (P04049 whole entry): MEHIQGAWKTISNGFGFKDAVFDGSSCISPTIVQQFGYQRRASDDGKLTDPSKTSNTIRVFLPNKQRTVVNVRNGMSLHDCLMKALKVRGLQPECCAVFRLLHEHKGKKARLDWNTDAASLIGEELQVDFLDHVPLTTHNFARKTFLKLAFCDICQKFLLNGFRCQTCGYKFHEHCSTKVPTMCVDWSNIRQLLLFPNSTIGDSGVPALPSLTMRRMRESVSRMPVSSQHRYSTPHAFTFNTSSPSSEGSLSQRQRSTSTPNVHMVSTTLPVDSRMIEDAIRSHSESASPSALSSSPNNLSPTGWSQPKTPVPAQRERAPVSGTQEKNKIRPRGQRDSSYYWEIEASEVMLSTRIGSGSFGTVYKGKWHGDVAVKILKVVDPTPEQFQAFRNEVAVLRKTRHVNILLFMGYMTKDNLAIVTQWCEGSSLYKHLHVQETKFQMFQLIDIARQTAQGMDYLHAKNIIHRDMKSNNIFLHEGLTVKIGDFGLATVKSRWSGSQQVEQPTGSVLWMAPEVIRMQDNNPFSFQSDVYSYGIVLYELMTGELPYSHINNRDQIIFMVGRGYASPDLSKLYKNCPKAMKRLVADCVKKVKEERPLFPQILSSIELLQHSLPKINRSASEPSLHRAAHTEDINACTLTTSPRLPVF
Mitogen-activated protein kinase 10, sequence (P53779 whole entry): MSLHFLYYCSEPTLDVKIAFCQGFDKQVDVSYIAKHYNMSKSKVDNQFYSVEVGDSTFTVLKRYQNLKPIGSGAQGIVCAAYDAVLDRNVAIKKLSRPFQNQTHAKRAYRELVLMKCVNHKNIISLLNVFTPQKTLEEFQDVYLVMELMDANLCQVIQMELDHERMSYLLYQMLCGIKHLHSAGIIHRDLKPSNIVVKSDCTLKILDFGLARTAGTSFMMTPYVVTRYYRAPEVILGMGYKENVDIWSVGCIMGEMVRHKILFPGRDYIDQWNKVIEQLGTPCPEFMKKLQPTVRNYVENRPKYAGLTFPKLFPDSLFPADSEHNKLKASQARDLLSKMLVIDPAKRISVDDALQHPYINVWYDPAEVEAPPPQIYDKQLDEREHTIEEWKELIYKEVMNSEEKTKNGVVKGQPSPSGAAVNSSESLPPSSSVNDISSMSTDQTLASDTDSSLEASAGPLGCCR

Cn1c(=O)cc(Nc2cc(C(=O)NC3CC3)ccc2Cl)c2cnn(-c3ccc(F)cc3)c21
IC50 [1]: > 10 µM
inhibition in vivo at 0.01 mg/kg (Rattus norvegicus [2]): 21%
IC50 [3]: > 10 µM
Kp [4]: 0.04
fraction unbound [5]: 0.03
fraction unbound (Homo sapiens): 0.06
bioavailability [6]: 84%
solubility [7]: 38.8 µg/mL (≈ 85.9 µM)
IC50 [8]: 0.0015 µM
half-life [9]: 5.8 h
IC50 [10]: > 10 µM
inhibition in vivo at 0.3 mg/kg (Rattus norvegicus [11]): 97.4%
IC50 (Cytochrome P450 1A2): > 30 µM
IC50 [12]: 0.004 µM
solubility [13]: 26.6 µg/mL (≈ 58.9 µM)
solubility [14]: 31.2 µg/mL (≈ 69 µM)
IC50 [15]: > 10 µM
Cp (Rattus norvegicus [16]): 3.2 ng/mL
residual activity [17]: 40%
AUC(0-inf) [18]: 6550 ng·h/mL
IC50 [19]: > 10 µM
IC50 (Cytochrome P450 2C19): > 21 µM
Vd [20]: 0.97 L/kg
inhibition in vivo at 0.1 mg/kg (Rattus norvegicus [21]): 50.1%
IC50 (Cytochrome P450 2C9): > 21 µM
inhibition in vivo at 0.03 mg/kg (Rattus norvegicus [22]): 5.6%
ED50 (Rattus norvegicus [23]): 0.1 mg/kg
IC50 (Blood): 0.0025 µM
IC50 (Cytochrome P450 2D6): > 21 µM
IC50 (THP-1): 0.0011 µM
IC50 (Cytochrome P450 3A4): > 30 µM
clearance [24]: 4.33 mL/min/kg
